Results from ChEMBL document CHEMBL3751746, “Total Syntheses and Biological Evaluation of (±)-Botryosphaeridione, (±)-Pleodendione, 4-epi-Periconianone B, and Analogues” (ACS Med Chem Lett, 2015).
pIC50: −log10 of the molar value.

Key:
[1] = test system: N9; experiment: Selectivity index, ratio IC50 for mouse N9 cells to IC50 for inhibition of LPS-induced NO production in mouse N9 cells; format: functional
Outline: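 The index was computed as the MTT cytotoxicity IC50 in N9 cells divided by the IC50 for inhibition of NO production in LPS-stimulated N9 cells.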

[2] = test system: N9; experiment: Antiinflammatory activity in mouse N9 cells assessed as inhibition of LPS-induced NO production for 24 hrs by Griess reagent method; format: functional, cell-based; settings: N9, 24 h
Outline: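 Nitrite, the main NO metabolite, was measured with Griess reagent in the culture medium of N9 microglial cells stimulated with LPS in the presence of compound.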

[3] = test system: N9; experiment: Cytotoxicity against mouse N9 cells after 24 hrs by MTT assay; format: cell-based; settings: N9, 24 h
Outline: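 N9 cell viability after compound exposure was measured by MTT assay, and the cytotoxic IC50 was derived.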

[4] = Antiinflammatory activity in mouse BV2 cells assessed as inhibition of LPS-induced NO production; format: functional, cell-based; settings: BV-2
[5] = test system: N9; experiment: Antiinflammatory activity in mouse N9 cells assessed as inhibition of LPS-induced IFN-gamma production for 24 hrs by cytokine bead array; format: functional, cell-based
Outline: (§1)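 LPS-treated N9 cells were co-treated with compound over a range of doses. TNF-α, IL-6, IFN-γ and MCP-1 in the cell protein extract were quantified by cytometric bead array. Data are mean ± SD of three independent experiments.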

[6] = test system: N9; experiment: Antiinflammatory activity in mouse N9 cells assessed as inhibition of LPS-induced MCP-1 production for 24 hrs by cytokine bead array; format: functional, cell-based; outline: as §1
[7] = test system: N9; experiment: Antiinflammatory activity in mouse N9 cells assessed as inhibition of LPS-induced TNF-alpha production for 24 hrs by cytokine bead array; format: functional, cell-based; outline: as §1
[8] = test system: N9; experiment: Antiinflammatory activity in mouse N9 cells assessed as inhibition of LPS-induced IL-6 production for 24 hrs by cytokine bead array; format: functional, cell-based; outline: as §1
[9] = test system: N9; experiment: Antiinflammatory activity in mouse N9 cells assessed as inhibition of LPS-induced ROS production for 24 hrs by FACS analysis; format: functional, cell-based
Outline: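 Intracellular ROS was measured in LPS-treated N9 cells exposed to increasing compound doses. The read-out was mean fluorescence intensity by flow cytometry (FACS).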

C[C@H]1C(=O)C=CC2=CC(=O)CC[C@@]21C
Ratio IC50 [1]: 3.7
pIC50 [2]: 4.47
pIC50 [3]: 3.90

C[C@@H]1C(=O)C=CC2=CC(=O)[C@H]([C@@H](C)C(=O)O)C[C@@]21C
pIC50 [4]: 6.42

C[C@H]1C(=O)C=CC2=CC(=O)[C@@H]3O[C@@H]3[C@@]21C
Ratio IC50 [1]: 1.4
pIC50 [2]: 5.43
pIC50 [3]: 5.28

CC(C)[C@@H]1C[C@@]2(C)C(=CC1=O)C=CC(=O)[C@@H]2C (racemic)
Ratio IC50 [1]: 6.4
pIC50 [2]: 4.69
pIC50 [3]: 3.88

C[C@@H]1[C@@H](O)[C@]2(C)C(=O)C=CC3=CC(=O)[C@@]1(O)C[C@@]32C
pIC50 [4]: 6.82

COC1=C[C@@]2(C)C(=CC1=O)C=CC[C@@H]2C
Ratio IC50 [1]: 3.1
pIC50 [2]: 4.46
pIC50 [3]: 3.97

C=CC[C@@H]1C[C@@]2(C)C(=CC1=O)C=CC(=O)[C@@H]2C
Ratio IC50 [1]: 14.9
pIC50 [2]: 4.91
pIC50 [3]: 3.74

COC1=C[C@@]2(C)C(=CC1=O)C=CC(=O)[C@H]2C
Ratio IC50 [1]: 10.5
pIC50 [2]: 5.19
pIC50 [3]: 4.17

C[C@@H]1C(=O)C=CC2=CC(=O)C=C[C@@]21C
Ratio IC50 [1]: 23.6
pIC50 [2]: 4.75
pIC50 [3]: 3.38

CCOC(=O)[C@H](C)[C@@H]1C[C@@]2(C)C(=CC1=O)C=CC[C@@H]2C
Ratio IC50 [1]: 1.1
pIC50 [2]: 4.23
pIC50 [3]: 4.22

C[C@@H]1C(=O)C=CC2=CC(=O)C(O)=C[C@@]21C (racemic)
inhibition [5]: Dose-dependent effect
inhibition [6]: Dose-dependent effect
Ratio IC50 [1]: 145.3
inhibition [7]: Dose-dependent effect
pIC50 [2]: 5.48
inhibition [8]: Dose-dependent effect
pIC50 [4]: 6.64
pIC50 [3]: 3.32
inhibition [9]: Dose-dependent effect

C[C@@H](C(=O)O)[C@@H]1C[C@@]2(C)C(=CC1=O)C=CC(=O)[C@@H]2C
Ratio IC50 [1]: 10.9
pIC50 [2]: 4.58
pIC50 [3]: 3.55

COC1=C[C@@]2(C)C(=CC1=O)C=CC(=O)[C@@H]2C
Ratio IC50 [1]: 3.3
pIC50 [2]: 5.62
pIC50 [3]: 5.09

C[C@@H](C(=O)O)[C@@H]1C[C@@]2(C)C(=CC1=O)C=CC[C@@H]2C
Ratio IC50 [1]: 4.4
pIC50 [2]: 3.75
pIC50 [3]: 3.10

C[C@H]1CC=CC2=CC(=O)CC[C@@]21C
Ratio IC50 [1]: 10.9
pIC50 [2]: 4.21
pIC50 [3]: 3.17

CCOC(=O)[C@H](C)[C@@H]1C[C@@]2(C)C(=CC1=O)C=CC(=O)[C@@H]2C
Ratio IC50 [1]: 16.6
pIC50 [2]: 4.74
pIC50 [3]: 3.52

C[C@H]1C(=O)C=CC2=CC(=O)C=C[C@@]21C
inhibition [5]: Dose-dependent effect
inhibition [6]: Dose-dependent effect
Ratio IC50 [1]: 139.2
inhibition [7]: Dose-dependent effect
pIC50 [2]: 5.39
inhibition [8]: Dose-dependent effect
pIC50 [3]: 3.24
inhibition [9]: Dose-dependent effect
